Compound activity (PubChem BioAssay)
A selection: hits, their analogues and other compounds. The true share with any hit is near 2.4%.
VIM-2 inh: inhibitors of Pseudomonas aeruginosa VIM-2 metallo-beta-lactamase. purified VIM-2, nitrocefin hydrolysis, epi-absorbance fluorescence. inhibition, % at 5.6 µM. actives 0.89% (n = 290,000). AID 1527;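 active = inhibition above the mean of all tested compounds plus 3 SD, cutoff set per screening run, cut at about 7.5% in these data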;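 note: red hydrolysis product quenches plate fluorescence so inhibitors raise well fluorescence; 0% = enzyme with DMSO and 100% = DMSO without enzyme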
PfM18AAP inh-1: PfM18AAP enzyme inhibition. actives 1.2% (n = 290,000). recombinant PfM18AAP, H-Glu-NHMec fluorogenic cleavage. inhibition, % at 7.35 µM;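 active = inhibition above the campaign mean inhibition over all tested compounds plus 3 SD, cut at about 28% in these data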;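 note: 0% = plate median of test compound wells and 100% = 2 mM ZnCl2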
IMP-1 inh: inhibitors of Pseudomonas aeruginosa IMP-1 metallo-beta-lactamase; purified IMP-1, nitrocefin hydrolysis, epi-absorbance fluorescence; inhibition, % at 5.6 µM; actives 0.45% (n = 290,000); AID 1556;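 active = inhibition above the mean plus 3 SD of all compounds in the same screening run, cut at about 4.5% in these data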;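 note: 0% = IMP-1 with DMSO and 100% = DMSO wells lacking enzyme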
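Assay system: purified recombinant IMP-1 beta-lactamase. Input: IMP-1 0.2 nM before substrate addition. Buffer or medium: Zinc- and detergent-supplemented HEPES buffer, pH 7.1. Schedule: 25 °C, 15 min preincubation, 25 min reaction. Signal: Epi-absorbance fluorescence, 480 nm excitation, 530 nm emission. Evaluation: percent inhibition from optical density relative to buffer-blank wells.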
HGIII-sPLA2 inh: Inhibits HGIII-sPLA2 liposome hydrolysis, primary screen; inhibition, % at 12.2 µM; QFRET BODIPY PC-A2 liposome hydrolysis, fluorescence; Q9NZ20; actives 0.56% (n = 370,000);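 active = inhibition above mean plus 3 SD of compounds lying within the high and low control bounds, cut at about 19% in these data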;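 note: 0% = median of test compound wells and 100% = no enzyme DMSO wells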
PfM18AAP inh-2: confirmation of Plasmodium falciparum M18 aspartyl aminopeptidase inhibitors; shares compounds with PfM18AAP inh-1; recombinant PfM18AAP, H-Glu-NHMec fluorogenic cleavage; inhibition, % at 7.35 µM; actives 28% (n = 2,400); AID 2170;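 active = mean inhibition over replicate wells above the hit cutoff set for the earlier primary screen, cut at about 29% in these data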;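 note: 0% = median of test compound wells and 100% = 2 mM ZnCl2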
CTSL1 counter: Cathepsin L (human) inhibition, confirmation | shares compounds with PfM18AAP inh-1 | purified cathepsin L1, Z-Leu-Arg-MCA fluorescence | inhibition, % at 5.96 µM | 2,400 tested, under 10 active | AID 2178;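 active = average inhibition across replicates above the hit cutoff set in the earlier primary screen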;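 note: 0% = median of test compound wells and 100% = Z-Phe-Ala-diazomethylketone 1 µM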
Target sequence (P07711 whole entry, looked up): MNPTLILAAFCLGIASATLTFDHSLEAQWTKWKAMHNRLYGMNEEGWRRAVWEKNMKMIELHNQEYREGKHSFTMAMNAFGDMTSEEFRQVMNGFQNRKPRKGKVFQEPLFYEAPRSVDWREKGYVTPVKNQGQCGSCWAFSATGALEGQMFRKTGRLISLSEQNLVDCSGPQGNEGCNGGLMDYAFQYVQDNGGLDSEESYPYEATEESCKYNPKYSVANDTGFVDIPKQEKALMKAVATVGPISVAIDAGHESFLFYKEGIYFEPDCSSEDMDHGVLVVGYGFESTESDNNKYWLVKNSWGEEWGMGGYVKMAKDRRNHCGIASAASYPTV
Numbers without * were called inactive; / = not tested or not shown.

SMILES | VIM-2 inh | PfM18AAP inh-1 | IMP-1 inh | HGIII-sPLA2 inh | PfM18AAP inh-2 | CTSL1 counter
Oc1ccc(Nc2nc(-c3ccc(O)cc3)cs2)cc1 | -1 | 8 | -1 | -19 | / | /
O=C(COc1ccc2c3c(c(=O)oc2c1)CCC3)Nc1ccc(CCO)cc1 | 6 | 0 | -4 | 7 | / | /
COc1ccc(OCC(=O)NNC(=S)NC(=O)c2ccc([N+](=O)[O-])cc2)cc1 | -6 | 33* | -3 | -6 | -3 | 3
CC(C)c1nc2sc3c(=O)[nH]cnc3c2c2c1CCC2 | 1 | 0 | 0 | -6 | / | /
CCN(CC)C(=S)SCC(=O)Nc1nc(=O)c2ccccc2s1 | -1 | 32* | -2 | 1 | -53 | -9
Cc1ccccc1-n1sc2cc(F)ccc2c1=O | -2 | 70* | -4 | 3 | 64* | -7
CCOC(=O)[C@]12CCCCC/C=C\1N(Cc1ccc(OC)cc1)C(=O)[C@H]2CC(=O)NCCC(C)C | / | / | / | -10 | / | /
CCOC(=O)C1=C(CS(=O)(=O)c2ccc(F)cc2)NC(=O)NC1c1ccc(O)c(O)c1 (centres undefined) | -3 | 79* | -5 | -10 | 62* | -9
Cc1cc(C(=O)Nc2sc3c(c2C#N)CCCC3)no1 | -1 | 5 | -1 | -3 | / | /
Cc1c(-c2ccccc2)sc(N)c1C(=O)N1CCOCC1 | -1 | 36* | -2 | 3 | -17 | -1
CCCCn1c2ccc(F)cc2c2nnc(SCCN3CCOCC3)nc21 | 3 | 16 | 0 | -3 | / | /
COC(=O)C1=C(C(=O)c2ccccc2)C(c2ccccc2)n2nnnc2N1 (centres undefined) | -4 | 17 | -2 | -2 | / | /
O=C1Nc2ccccc2C1=Nc1ccccc1-c1ccccc1 | / | / | / | 3 | / | /
C=CC[C@@H]1NN2C(=O)[C@@H](CCc3ccccc3)[C@@H]3c4ccccc4C=NN3[C@@H]2c2ccccc21 | / | / | / | 14 | / | /
CC(C)NC(=O)OC[C@@H]1CSCCS(=O)(=O)N1 | / | / | / | 5 | / | /
Clc1ccc(N=c2ssnc2Cl)nc1 | -5 | 39* | -2 | 10 | 24 | -4
CCN1C(=O)CCN(C2CCCC2)c2nc(Nc3ccc(C(=O)NC4CCN(C)CC4)cc3OC)ncc21 | / | / | / | 0 | / | /
CCc1ccc(NC(=O)Nn2cnnc2)cc1 | -2 | 55* | -4 | -4 | 30* | -4
Cc1cc(CNC(=O)c2ccc3c(c2)OCO3)c2ccccc2n1 | 2 | 33* | 0 | 1 | 10 | -3
Cc1cc2c(c(=O)o1)[C@@]1(C(=O)Nc3ccccc31)C1=C(CCCC1=O)O2 | / | / | / | 1 | / | /
CCS(=O)(=O)c1cc([N+](=O)[O-])c(Sc2ccccc2NC(C)=O)s1 | -3 | 35* | -2 | -6 | -32 | 2
Cc1ccc(C2=Nc3ccccc3SC(c3cccc([N+](=O)[O-])c3)C2)cc1 (centres undefined) | 1 | 33* | -1 | 12 | -51 | 3
COc1ccc(NS(=O)(=O)c2cc(N)ccc2N2CCOCC2)cc1 | -3 | 17 | -3 | 6 | / | /
CC(C)c1cc(Cn2c3ccccc3c(=O)n2C(C)Cn2cc(COc3ccccc3)nn2)on1 (centres undefined) | / | / | / | 3 | / | /
Nc1c(C(=O)Nn2cnnc2)cc([N+](=O)[O-])cc1[N+](=O)[O-] | -1 | 63* | -2 | / | 56* | 4
SMILES | VIM-2 inh | PfM18AAP inh-1 | IMP-1 inh | HGIII-sPLA2 inh | PfM18AAP inh-2 | CTSL1 counter
NNc1ccc2nncn2n1 | -2 | 40* | -3 | -11 | 39* | -5
COc1ccc(C2=Nc3ccccc3OC2)cc1 | -3 | 39* | -3 | -2 | -26 | -1
O=C(/C=C/c1ccc(O)c(O)c1)c1ccccc1O | 0 | 72* | -3 | -5 | 61* | 3
Cc1ccc(OCC(=O)NNC(=O)CCc2ccccc2)c(Br)c1 | -3 | 4 | -2 | -24 | / | /
COc1cc(-c2c(C#N)c(N)nc3[nH]c(=S)[nH]c(=O)c23)ccc1O | -2 | 33* | -1 | -3 | 21 | 7
COc1cccc(/C=N\N2CCN(c3ccc(C)cc3)CC2)c1O | / | / | / | 2 | / | /
O=C(O)c1ccccc1C(=O)Nc1cccc([N+](=O)[O-])c1 | -3 | 2 | -1 | 4 | / | /
CC1(C)Cc2c(c(N3CCOCC3)nc3sc(C(=O)Nc4ccc(Cl)cc4)c(N)c23)CO1 | -2 | 40* | -2 | -8 | 0 | -7
